From ChEMBL document CHEMBL3421626, “Prenylated benzophenones from Triadenum japonicum” (2015)
Values after ≈ are worked out from the molar mass of the structure shown. Numbered stars: 1 amine (or outer) side, 2 acyl side, 3 side chain; on linkers, the order of the positions; unused ones are H or OH. Bridge positions count the residues as written; N and C are the ends. Square brackets hold non-standard residues; d marks the D form. Peptide text beside a SMILES is read from it. * marks the point of attachment. hTyr(3S-OH,4S-OH,3'-OSO3H) = N[C@H](C(=O)O)[C@H](O)[C@@H](O)c1ccc(O)c(OS(=O)(=O)O)c1; Orn(4R-OH,5R-OH) = O=C([C@H](C[C@@H](O)[C@@H](O)N[*:3])N[*:1])[*:2]; Pro(3S-OH,4S-Me) = C[C@H]1CN[C@H](C(=O)O)[C@H]1O; X1 = CCCCCOc1ccc(-c2cc(-c3ccc(C(=O)*)cc3)no2)cc1; Gln(3R-OH) = NC(=O)C[C@@H](O)[C@H](N)C(=O)O; Hyp = O=C(O)[C@@H]1C[C@@H](O)CN1

Experiments:
Type in all cases: functional
[1] = system: Escherichia coli; assay: Antimicrobial activity against Escherichia coli assessed as reduction in bacterial growth incubated for 48 hrs by microbroth dilution method
Method in brief: (§1)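 Panel assay run per a previously reported protocol. Amphotericin B, micafungin, hygromycin B and kanamycin served as control agents across the organism panel.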

[2] = system: Micrococcus luteus; assay: Antimicrobial activity against Micrococcus luteus assessed as reduction in bacterial growth incubated for 48 hrs by microbroth dilution method; method in brief: as §1
[3] = system: Aspergillus niger; assay: Antimicrobial activity against Aspergillus niger IFM62678 assessed as reduction in […] growth incubated for 48 hrs by microbroth dilution method; conditions: IFM62678, 48 h; method in brief: as §1
[4] = system: Bacillus subtilis; assay: Antimicrobial activity against Bacillus subtilis assessed as reduction in bacterial growth incubated for 48 hrs by microbroth dilution method; method in brief: as §1
[5] = system: Candida albicans; assay: Antimicrobial activity against Candida albicans IFM62680 assessed as reduction in […] growth incubated for 48 hrs by microbroth dilution method; conditions: IFM62680, 48 h
[6] = system: Trichophyton mentagrophytes; assay: Antimicrobial activity against Trichophyton mentagrophytes IFM62679 assessed as reduction in […] growth incubated for 48 hrs by microbroth dilution method; conditions: IFM62679, 48 h; method in brief: as §1
[7] = system: Staphylococcus aureus; assay: Antimicrobial activity against Staphylococcus aureus assessed as reduction in bacterial growth incubated for 48 hrs by microbroth dilution method; method in brief: as §1

| Compound | MIC [1] [µg/mL] | MIC [2] [µg/mL] | IC50 [3] [µg/mL] | MIC [4] [µg/mL] | IC50 [5] [µg/mL] | IC50 [6] [µg/mL] | MIC [7] [µg/mL] |
| --- | --- | --- | --- | --- | --- | --- | --- |
| CCCCCOc1ccc(-c2cc(-c3ccc(C(=O)N[C@H]4C[C@@H](O)[C@@H](O)NC(=O)[C@@H]5[C@@H](O)[C@@H](C)CN5C(=O)[C@H]([C@H](O)CC(N)=O)NC(=O)[C@H]([C@H](O)[C@@H](O)c5ccc(O)c(OS(=O)(=O)O)c5)NC(=O)[C@@H]5C[C@@H](O)CN5C(=O)[C@H]([C@@H](C)O)NC4=O)cc3)no2)cc1 [MICAFUNGIN] (X1-[Orn(4R-OH,5R-OH)]T[Hyp][hTyr(3S-OH,4S-OH,3'-OSO3H)][Gln(3R-OH)][Pro(3S-OH,4S-Me)]; lactam 1-C) | > 62.5 | 7.8 (≈ 6.14 µM) | < 0.1 | 0.5 (≈ 0.394 µM) | < 0.1 | < 0.1 | 0.5 (≈ 0.394 µM) |
| CN[C@H]1C[C@@H](N)[C@H](O)[C@@H](O[C@@H]2O[C@H](CO)[C@H](O)[C@H]3O[C@@]4(O[C@H]23)O[C@H]([C@H](N)CO)[C@H](O)[C@H](O)[C@H]4O)[C@@H]1O | 2 (≈ 3.79 µM) | 1 (≈ 1.9 µM) | 1 (≈ 1.9 µM) | 2 (≈ 3.79 µM) | 3.9 (≈ 7.39 µM) | 1 (≈ 1.9 µM) | 0.5 (≈ 0.948 µM) |
| NC[C@H]1O[C@H](O[C@H]2[C@H](O)[C@@H](O[C@H]3O[C@H](CO)[C@@H](O)[C@H](N)[C@H]3O)[C@H](N)C[C@@H]2N)[C@H](O)[C@@H](O)[C@@H]1O [KANAMYCIN] | < 0.1 | 1 (≈ 2.06 µM) | 31.3 (≈ 64.6 µM) | < 0.1 | > 62.5 | 7.8 (≈ 16.1 µM) | < 0.1 |
| CC(C)=CC[C@@H]1C[C@@]2(CC=C(C)C)C(=O)C3(CC=C(C)C)C[C@]1(C)[C@]2(O)/C(=C(/O)c1ccccc1)C3=O | 8 (≈ 15.9 µM) | 32 (≈ 63.7 µM) | 16 (≈ 31.8 µM) | 16 (≈ 31.8 µM) | 32 (≈ 63.7 µM) | 8 (≈ 15.9 µM) | 16 (≈ 31.8 µM) |
| C[C@@H]1[C@H](O)[C@@H](C)/C=C/C=C/C=C/C=C/C=C/C=C/C=C/[C@H](O[C@@H]2O[C@H](C)[C@@H](O)[C@H](N)[C@@H]2O)C[C@@H]2O[C@](O)(C[C@@H](O)C[C@@H](O)[C@H](O)CC[C@@H](O)C[C@@H](O)CC(=O)O[C@H]1C)C[C@H](O)[C@H]2C(=O)O [AMPHOTERICIN B] | > 31.2 | > 31.2 | 1.8 (≈ 1.95 µM) | > 31.2 | 1 (≈ 1.08 µM) | 3.9 (≈ 4.22 µM) | > 31.2 |
| CC(C)=CC[C@]12C[C@H]3C[C@@H](C(C)(C)OO)OO[C@]3(C)C[C@](CC=C(C)C)(C1=O)C(O)=C(C(=O)c1ccccc1)C2=O |  |  |  |  | 8 (≈ 14.1 µM) |  |  |
